The text below walks through data of ChEMBL document CHEMBL1926500, “Design, synthesis, biological evaluation and molecular modeling of 1,3,4-oxadiazoline analogs of combretastatin-A4 as novel antitubulin agents” (Bioorg Med Chem, 2012).

Molecules are shown by their SMILES.

Assay [1] is described as follows: Inhibition of bovine brain tubulin polymerization after 20 mins by turbidimetry. Also noted: species or system Bos taurus. An outline of the steps:
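Bovine brain tubulin, purified in-house, used at 10 μM in glutamate buffer and preincubated with varying compound concentrations at 30 °C, then cooled to 0 °C. GTP added, mixtures warmed to 30 °C in a recording spectrophotometer, and assembly followed turbidimetrically. IC50 is the concentration inhibiting extent of assembly by 50% after 20 min.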

In assay [2] the test system is HepG2. Description: Antiproliferative activity against human HepG2 cells after 48 hrs by MTT assay. Format: functional, cell-based. To be noted: HepG2, 48 h. An outline of the steps:
(§1)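 Cells grown to log phase in RPMI 1640 with 10% FBS, seeded at 2×10^4 cells/mL, then left 24 h at 37 °C, 5% CO2 before dosing at pre-set concentrations. […] After 48 h exposure, MTT (2.5 mg/mL in PBS) was added for 4 h, then SDS/isobutyl alcohol/HCl extraction overnight at 37 °C, and OD read at 570 nm. Triplicate wells per concentration; each assay run at least three times; IC50 derived.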
On the technique in general: Tetrazolium assays rely on reduction of a dye to a coloured formazan, in cell work by metabolically active cells.

Assay [3] relates to MCF7. In words: Antiproliferative activity against human MCF7 cells after 48 hrs by MTT assay. Format: functional, cell-based. To be noted: MCF7, 48 h. The method in brief: as §1
Assay [4] has as its system B16-F10. In words: Antiproliferative activity against mouse B16F10 cells after 48 hrs by MTT assay. To be noted: B16-F10, 48 h. Format: functional, cell-based. An outline of the steps: as §1
Assay [5] concerns B16-F10. Description: Cell cycle arrest in mouse B16F10 cells assessed as accumulation at Go/G1 phase at 2 ug/ml after 24 hrs by flow cytometry analysis (reference value: 70.4 %). Format: functional. Background: Flow cytometry measures light scatter and fluorescence of single cells or particles in a stream.
Assay [6] deals with B16-F10. In words: Cell cycle arrest in mouse B16F10 cells assessed as accumulation at S phase at 2 ug/ml after 24 hrs by flow cytometry analysis (reference value: 9.97 %). Format: functional.
Assay [7] concerns B16-F10. Description: Cell cycle arrest in mouse B16F10 cells assessed as accumulation at G2/M phase at 2 ug/ml after 24 hrs by flow cytometry analysis (reference value: 17.67 %). Format: functional.
The subject of assay [8] is B16-F10. In words: Cell cycle arrest in mouse B16F10 cells assessed as accumulation at S phase at 1 ug/ml after 24 hrs by flow cytometry analysis (reference value: 9.97 %). Format: functional.
For assay [9], the system named is B16-F10. In words: Cell cycle arrest in mouse B16F10 cells assessed as accumulation at G2/M phase at 1 ug/ml after 24 hrs by flow cytometry analysis (reference value: 17.67 %). Format: functional.

One may read the IC50 as the concentration at which inhibition is half-maximal. A low value points to inhibition by little substance. As a reminder, the pIC50 is −log10 of the IC50, conventionally taken in molar units. Read a high pIC50 as a low IC50. For the compound `CC(=O)N1N=C(c2ccc3ccccc3c2)OC1c1ccccc1` (centres undefined), the IC50 in assay [1] was 21.2 µM; in assay [2], 2.11 µM; in [3] it was 2.43 µM; in [4] it was 2.57 µM. Besides, the pIC50 in assay [1] was 4.17.

Take `COc1ccc(C2OC(c3ccc4ccccc4c3)=NN2C(C)=O)cc1` (centres undefined): the IC50 in assay [1] was determined as 105 µM; in assay [2] it was 3.6 µM; in [3] it was 7.35 µM; in assay [4], 6.86 µM. Moreover, in assay [1], the pIC50 was 3.51.

Regarding `CC(=O)N1N=C(c2ccc3ccccc3c2)OC1c1ccccc1Br` (centres undefined), the IC50 amounted to 51.5 µM in [1], 3.98 µM in assay [2], 5.49 µM in [3] and 6.98 µM in [4]. Also, the pIC50 in [1] is recorded as 3.88.

As for `CC(=O)N1N=C(c2ccc3ccccc3c2)OC1c1cccc(Br)c1` (centres undefined), the IC50 in assay [1] came to 19.4 µM; in assay [2], 1.68 µM; in assay [3], 2.34 µM; in assay [4] it was 2.36 µM. In [1], this compound had a pIC50 of 4.3.

For the compound `CC(=O)N1N=C(c2ccc3ccccc3c2)OC1c1ccc(Br)cc1` (centres undefined), the IC50 is 33.8 µM in assay [1], 2.08 µM in [2], 5.07 µM in assay [3] and 4.68 µM in assay [4]. The same compound returned a pIC50 in [1] of 4.06.

As for `CC(=O)N1N=C(c2ccc3ccccc3c2)OC1c1ccccc1Cl` (centres undefined), the IC50 stood at 51.4 µM in [1], 4.32 µM in [2], 2.36 µM in assay [3] and 4.93 µM in [4]. Further, the pIC50 in assay [1] was determined as 3.83.

With `CC(=O)N1N=C(c2ccc3ccccc3c2)OC1c1ccc(Cl)cc1` (centres undefined), the IC50 turned out to be 12.7 µM in assay [1], 1.88 µM in assay [2], 2.63 µM in assay [3] and 2.48 µM in [4]. The pIC50 in assay [1] stood at 4.44.

For `CC(=O)N1N=C(c2ccc3ccccc3c2)OC1c1ccccc1F` (centres undefined), the IC50 was 48.1 µM in [1], 3.36 µM in assay [2], 3.44 µM in assay [3] and 6.05 µM in assay [4]. The pIC50 in [1] was 3.84.

On to `CC(=O)N1N=C(c2ccc3ccccc3c2)OC1c1cccc(F)c1` (centres undefined), for which the IC50 in [1] came to 9.2 µM; in [2], 1.86 µM; in assay [3] it was 1.98 µM; in assay [4] it was 1.61 µM. The same compound returned a pIC50 in assay [1] of 4.55.

In the case of `CC(=O)N1N=C(c2ccc3ccccc3c2)OC1c1ccc(F)cc1` (centres undefined), the IC50 in assay [1] stood at 28.1 µM; in assay [2] it was 1.82 µM; in assay [3], 3.02 µM; in assay [4], 4.65 µM. In assay [1], this compound came in with a pIC50 of 4.07.

For the compound `CC(=O)N1N=C(c2ccc3ccccc3c2)OC1c1ccccc1[N+](=O)[O-]` (centres undefined), the IC50 in assay [1] came to 140 µM; in assay [2], 12.3 µM; in [3] it was 18.2 µM; in [4], 9.01 µM. In assay [1], this compound displayed a pIC50 of 3.4.

Consider `CC(=O)N1N=C(c2ccc3ccccc3c2)OC1c1ccc([N+](=O)[O-])cc1` (centres undefined), for which the IC50 in [1] was 103 µM; in assay [2] it was 8.1 µM; in assay [3] it was 7.59 µM; in assay [4], 9.32 µM. The compound further displayed a pIC50 in [1] of 3.54.

`CC(=O)N1N=C(c2ccc3ccccc3c2)OC1c1ccccc1O` (centres undefined): the IC50 in assay [1] was 27.1 µM; in assay [2] it was 1.84 µM; in [3], 2.12 µM; in [4], 2.58 µM. This compound also gave a pIC50 in assay [1] of 4.08.

In the case of `CC(=O)N1N=C(c2ccc3ccccc3c2)OC1c1ccc2ccccc2c1` (centres undefined), the IC50 was 4.3 µM in assay [1], 0.85 µM in assay [2], 1.01 µM in [3] and 1.56 µM in assay [4]. Also, the pIC50 in [1] was found to be 4.93. The values for the Activity in assay [5], in assay [6] and in assay [7] were 1.72%, 2.04% and 77.18%, respectively.

In the case of `CC(=O)N1N=C(c2ccc3ccccc3c2)OC1c1ccccn1` (centres undefined), the IC50 in [1] was 53.8 µM; in assay [2] it was 5.26 µM; in assay [3] it was 6.02 µM; in [4] it was 7.18 µM. The compound also had a pIC50 in assay [1] of 3.77.

For the compound `CC(=O)N1N=C(c2ccc3ccccc3c2)OC1c1cccnc1` (centres undefined), the IC50 worked out at 20.1 µM in [1], 2.86 µM in assay [2], 2.61 µM in assay [3] and 3.06 µM in assay [4]. The compound further registered a pIC50 in assay [1] of 4.19.

On to `CC(=O)N1N=C(c2ccc3ccccc3c2)OC1c1ccncc1` (centres undefined), for which the IC50 in assay [1] came to 22.8 µM; in assay [2] it was 2.17 µM; in assay [3] it was 2.56 µM; in assay [4], 2.97 µM. The pIC50 in [1] is given as 4.14.

`CC(=O)N1N=C(c2ccc3ccccc3c2)OC1c1ccc(C)cc1` (centres undefined): the IC50 came to 30.5 µM in assay [1], 2.26 µM in [2], 2.9 µM in [3] and 3.85 µM in assay [4]. The pIC50 in [1] was 4.03.

Regarding `CC(=O)N1N=C(c2ccc3ccccc3c2)OC1c1ccsc1` (centres undefined), the IC50 in assay [1] was 51.9 µM; in assay [2], 6.82 µM; in [3] it was 7.98 µM; in assay [4] it was 8.56 µM. Moreover, the pIC50 in assay [1] is recorded as 3.79.

In the case of `CC(=O)N1N=C(c2ccc3ccccc3c2)OC1c1ccc(OCc2ccccc2)cc1` (centres undefined), the IC50 amounted to 58.2 µM in [1], 3.38 µM in [2], 5.49 µM in [3] and 8.08 µM in assay [4]. Further, the pIC50 in [1] is 3.86.

With `COc1cc2c(c(OC)c1OC)-c1ccc(OC)c(=O)cc1[C@@H](NC(C)=O)CC2` [COLCHICINE], the Activity in assay [8] came to 2.43%; in assay [9], 75.24%.

Turning to `COc1ccc(/C=C\c2cc(OC)c(OC)c(OC)c2)cc1O` [COMBRETASTATIN A4], the IC50 in assay [1] was determined as 2.9 µM; in assay [2], 0.54 µM; in [3], 0.48 µM; in assay [4], 0.75 µM.
